From ChEMBL document CHEMBL3739314, “Discovery of Nanomolar Dengue and West Nile Virus Protease Inhibitors Containing a 4-Benzyloxyphenylglycine Residue” (J Med Chem, 2015)
Active and inactive are the calls of the source. The calls are words filed in the database; no cut-off is given here.

Columns and labels:
dengue virus type 2 [1] = assay: Antiviral activity against Dengue virus serotype-2 infected in African green monkey Vero cells after 7 days by virus yield reduction assay; type: functional, organism-based
[2] = Permeability of compound assessed as compound mass retention after 5 hrs by PAMPA; type: ADME
Method in brief: (§1)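 Precoated PAMPA plates were equilibrated 1 h at room temperature. Donor wells received 200 μM compound in PBS, in triplicate, and acceptor wells received PBS. After 5 h at room temperature, donor and acceptor concentrations were quantified by RP-HPLC UV at 254 nm against six-point calibration curves (10–200 μM). Pe and mass retention were calculated by literature formulas.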

[3] = Half life in Sprague-Dawley rat liver microsomes incubated for 30 mins by UV-HPLC method; type: ADME
Method in brief: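 Pooled male rat liver microsomes (0.2 mg/mL protein) with NADPH (10 mM) in DPBS were preincubated 15 min at 37 °C. Compound (100 μM) was added and incubated at 37 °C; aliquots were taken at 0, 2, 5, 10, 20 and 30 min. Samples were quenched with equal-volume acetonitrile, chilled and centrifuged, and parent remaining was quantified by RP-HPLC UV against reference peak areas. Testosterone served as positive control.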

Trypsin (Homo sapiens) = Trypsin (Homo sapiens) (UniProt P07477+P07478+P35030); assay: Inhibition of trypsin (unknown origin) using Boc-Val-Pro-Arg-AMC as substrate at 25 uM preincubated with protein for 15 mins followed by substrate addition by continuous fluorimetric assay relative to control
[4] = Retention time of compound by RP-HPLC analysis; type: physicochemical
[5] = Inhibition of West Nile virus NS2B-NS3 protease using 2-Abz-Gly-Leu-Lys-Arg-Gly-Gly-[…]-Tyr-NH2 as substrate preincubated with protein for 15 mins followed by substrate addition measured for 15 mins by FRET assay
Method in brief: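 WNV NS2B-NS3 linked construct at 75 nM (40 nM in one case) in pH 9 Tris buffer, preincubated 15 min with eight inhibitor concentrations (ranges 0–1 up to 0–50 μM). Substrate was 50 μM, with FRET readout over 15 min. IC50 was fitted from triplicates.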

West Nile virus [6] = assay: Inhibition of West Nile virus NS2B-NS3 protease using 2-Abz-Gly-Leu-Lys-Arg-Gly-Gly-[…]-Tyr-NH2 as substrate at 50 uM preincubated with protein for 15 mins followed by substrate addition measured for 15 mins by FRET assay
Method in brief: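 Linked WNV NS2B-NS3 protease (150 nM) was preincubated 15 min with inhibitor (50 μM final) in 50 mM Tris-HCl pH 9, 10% ethylene glycol, 0.0016% Brij 58. […] Percent inhibition was taken from the slope relative to the no-inhibitor control, in triplicate.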

West Nile virus [7] = assay: Inhibition of West Nile virus NS2B-NS3 protease at 0 to 48 uM incubated for 1 hr by tryptophan quenching assay
[8] = Permeability of compound after 5 hrs by PAMPA; type: ADME; conditions: read-out: permeability; method in brief: as §1
West Nile virus [9] = assay: Potency index, ratio of EC50 for relative to Bz-Lys-Arg-Phg-NH2 to EC50 for test compound for antiviral activity against West Nile virus infected in human HuH7 cells after 3 days by virus yield reduction assay; type: functional, Huh-7
Method in brief: (§2)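 Huh-7 cells (10^4/well) in DMEM + 10% FBS, overnight at 37 °C, then infected with WNV (MOI 0.1) plus compound, triplicate, 48 h. Pooled supernatant plaque-titrated on Vero E6 (10^-2 to 10^-7, 3 days, crystal violet), giving EC50 by nonlinear fit. Viability of the same infected cells by CellTiter-Glo luminescence gave CC50. Reference inhibitor also assayed.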

[10] = target: Prothrombin (Homo sapiens) (UniProt P00734); assay: Inhibition of thrombin (unknown origin) using Boc-Val-Pro-Arg-AMC as substrate at 25 uM preincubated with protein for 15 mins followed by substrate addition measured for 10 mins by continuous fluorimetric assay relative to control
[11] = Cytotoxicity against human HuH7 cells infected with Dengue virus serotype-2 assessed as cell viability after 48 hrs by Cell-Titer-Glo luminescent viability assay; type: cell-based, Huh-7
Method in brief: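 Huh-7 cells (10^4/well) were seeded in DMEM + 10% FBS overnight, then infected with WT DENV-2 (MOI 1) in the presence of compound, triplicate per concentration. After 48 h at 37 °C, medium was replaced with fresh DMEM and viability was read by CellTiter-Glo luminescence. CC50 was determined.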

[12] = Selectivity index, ratio of CC50 for human HuH7 cells to EC50 for West Nile virus infected in human HuH7 cells; type: toxicity, cell-based, Huh-7; conditions: read-out: Ratio CC50/EC50; method in brief: as §2
[13] = Inhibition of Dengue virus serotype-2 NS2B-NS3 protease using 2-Abz-Nle-Lys-Arg-Arg-Ser-(3-NO2)-Tyr-NH2 as substrate preincubated with protein for 15 mins followed by substrate addition measured for 15 mins by FRET assay; set-up: species or system dengue virus type 2
Method in brief: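 DENV-2 NS2B-NS3 linked construct at 30 nM (15 nM in some cases), same pH 9 Tris buffer, 15 min preincubation and FRET read-out. Eight inhibitor concentrations spanned 0–1, 0–2, 0–6 or 0–50 μM, with substrate at 50 μM. IC50 was fitted from triplicates.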

dengue virus type 2 [14] = assay: Potency index, ratio of EC50 for relative to Bz-Lys-Arg-Phg-NH2 to EC50 for test compound for antiviral activity against Dengue virus serotype-2 infected in African green monkey Vero cells after 7 days by virus yield reduction assay; type: functional
Method in brief: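 Huh-7 cells (10^4/well) in DMEM + 10% FBS, held overnight at 37 °C, then infected with DENV-2 (MOI 1) with nontoxic compound concentrations. Each concentration in triplicate, 48 h at 37 °C, then supernatants pooled. Titres by plaque assay on Vero E6 (10^-1 to 10^-6 dilutions, 1 h adsorption, 7 days, formaldehyde fix, crystal violet, plaque count). EC50 from nonlinear dose-response fit; reference inhibitor also assayed.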

[15] = Cytotoxicity against human HuH7 cells infected with West Nile virus assessed as cell viability after 48 hrs by Cell-Titer-Glo luminescent viability assay; type: cell-based, Huh-7
Method in brief: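 Huh-7 cells (10^4/well, DMEM + 10% FBS, overnight) were infected with WT WNV (MOI 0.1) alongside compound, each concentration in triplicate. After 48 h at 37 °C, fresh DMEM was added and viability was measured by CellTiter-Glo luminescence. CC50 was determined.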

[16] = Selectivity index, ratio of CC50 for African green monkey Vero cells to EC50 for Dengue virus serotype-2 infected in African green monkey Vero cells; type: toxicity, cell-based; conditions: read-out: Ratio CC50/EC50
dengue virus type 2 [17] = assay: Inhibition of Dengue virus serotype-2 NS2B-NS3 protease at 0 to 48 uM incubated for 1 hr by tryptophan quenching assay
West Nile virus [18] = assay: Antiviral activity against West Nile virus infected in human HuH7 cells after 3 days by virus yield reduction assay; type: functional, organism-based; conditions: Huh-7, 72 h

EC50 (dengue virus type 2 [1]): 3.42 µM
permeability [2]: 1.15%
half-life [3]: 2.92 h
inhibition (Trypsin (Homo sapiens)): inactive
Retention_time [4]: 3.28 min
IC50 [5]: 0.557 µM
inhibition (West Nile virus [6]): 100%
inhibition (West Nile virus [7]): Active
Papp at 5 h [8]: 0.65 ×10⁻⁶ cm/s
inhibition [10]: inactive
IC50 [13]: 0.176 µM
inhibition (dengue virus type 2 [17]): Active
EC50 (West Nile virus [18]): 15.6 µM
SMILES: COc1cccc(COc2ccc([C@@H](NC(=O)[C@H](CCCCN)NC(=O)[C@H](CCCNC(=N)N)NC(=O)c3ccc(-c4cccs4)s3)C(N)=O)cc2)c1
Ratio EC50 (West Nile virus [9]): 7
CC50 at 48 h [11]: > 100 µM
selectivity ratio [12]: > 7
Ratio EC50 (dengue virus type 2 [14]): 25
CC50 at 48 h [15]: > 100 µM
selectivity ratio [16]: > 25
